ChEMBL document CHEMBL1123628, “Streptonigrin and lavendamycin partial structures. Probes for the minimum, potent pharmacophore of streptonigrin, lavendamycin, and synthetic quinoline-5,8-diones” (J Med Chem, 1987)
Values after ≈ are worked out from the molar mass of the structure shown.

Key:
[1] = test system: Escherichia coli; test: Antimicrobial activity was determined against Escherichia coli ATCC 9637; assay type: functional
Outline: (§1)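 MICs (µg/mL) were determined by agar dilution/streak against S. aureus ATCC 13709, E. coli ATCC 9637, S. gallinarum ATCC 9184, K. pneumoniae ATCC 10031, M. smegmatis ATCC 607, P. aeruginosa ATCC 27853 and C. albicans ATCC 10231.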

[2] = test system: Mycolicibacterium smegmatis; test: Antimicrobial activity was determined against Mycobacterium smegmatis ATCC 607; assay type: functional; outline: as §1
[3] = test system: Candida albicans; test: Antimicrobial activity was determined against Candida albicans ATCC 10231; assay type: functional; outline: as §1
[4] = test system: P388; test: Cytotoxic activity against P388 mouse leukemia cell culture (9PS(P388)); assay type: functional, cell-based
Outline: (§2)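 P388 (9PS, NCI-supplied line) and 9KB IC50s (µg/mL) followed NCI cell culture protocols. Samples were run in duplicate, and growth was compared with untreated controls. IC50 was extrapolated from a least-squares fit of the dose–response curve.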

[5] = test system: Klebsiella pneumoniae; test: Antimicrobial activity was determined against Klebsiella pneumoniae ATCC 10031; assay type: functional; outline: as §1
[6] = test system: Pseudomonas aeruginosa; test: Antimicrobial activity was determined against Pseudomonas aeruginosa ATCC 27853 cells; assay type: functional; outline: as §1
[7] = test system: L1210; test: Cytotoxic activity against mouse lymphoblastic leukemia cell culture (L-1210); assay type: functional, cell-based
Outline: (§3)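 10^4 B16 or L-1210 (ATCC 219) cells were seeded per well in DMEM with 5% bovine serum and grown 48 h at 37 °C under 5% CO2. Agents from 10 mg/mL stocks in 95% ethanol or DMSO were added as 2× medium, then 48 h more. L-1210 cells were dispersed by pipetting; B16 were detached with 0.01% trypsin/0.1% EDTA for 5 min at 37 °C. Cells were counted by hemocytometer or Coulter counter, and the dose halving the count versus untreated controls was read from the count–concentration plot.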

[8] = test system: Salmonella enterica subsp. enterica serovar Gallinarum; test: Antimicrobial activity was determined against Salmonella gallinarum ATCC 9184; assay type: functional; outline: as §1
[9] = test system: B16; test: Cytotoxic activity against mouse melanoma cell culture(B-16); assay type: functional, cell-based; outline: as §3
[10] = test system: Epidermoid carcinoma cell line; test: Cytotoxic activity against human epidermoid carcinoma of the nasopharynx (9KB); assay type: functional, cell-based; outline: as §2
[11] = test system: Staphylococcus aureus; test: Antimicrobial activity was determined against Staphylococcus aureus ATCC 13709; assay type: functional; outline: as §1
[12] = test system: CCRF-CEM; test: Cytotoxic activity against human lymphoblastic leukemia cell culture (CCRF-CEM); assay type: functional, cell-based
[13] = test system: CCRF-CEM; test: Cytotoxicity against human lymphoblastic leukemia cell culture (CCRF-CEM); assay type: functional, cell-based
[14] = test system: P388; test: Cytotoxicity against P388 mouse leukemia cell culture (9PS(P388)); assay type: functional, cell-based; outline: as §2
[15] = test system: L1210; test: Cytotoxicity against mouse lymphoblastic leukemia cell culture (L-1210); assay type: functional, cell-based; outline: as §3
[16] = test system: B16; test: Cytotoxicity against mouse melanoma cell culture(B-16); assay type: functional, cell-based; outline: as §3
[17] = test system: Epidermoid carcinoma cell line; test: Cytotoxicity against human epidermoid carcinoma of the nasopharynx (9KB); assay type: functional, cell-based; outline: as §2

Row | SMILES | MIC [1] [µg/mL] | MIC [2] [µg/mL] | MIC [3] [µg/mL] | MIC [5] [µg/mL] | MIC [6] [µg/mL] | MIC [8] [µg/mL] | MIC [11] [µg/mL] | IC50 [4] [µg/mL] | IC50 [7] [µg/mL] | IC50 [9] [µg/mL] | IC50 [10] [µg/mL] | IC50 [12] [µg/mL] | IC50 [13] [µg/mL] | IC50 [14] [µg/mL] | IC50 [15] [µg/mL] | IC50 [16] [µg/mL] | IC50 [17] [µg/mL]
1 | COC(=O)c1nc(C(C)=O)c2[nH]c3ccccc3c2c1C | > 50 | > 50 | > 50 | > 50 | > 50 | > 50 | > 50 |  | > 25 | > 25 |  |  |  |  |  |  | 
2 | COC(=O)c1[nH]c(C(=O)OC)c(C)c2c3ccccc3nc1-2 | > 50 | > 50 | > 50 | > 50 | > 50 | > 50 | > 50 |  | > 25 | > 25 |  | 16.8 (≈ 56.3 µM) |  |  |  |  | 
3 | COC(=O)c1nc(-c2ccc3c(n2)C(=O)C(=N)C(OC)=C3O)c(N)c(-c2ccc(OC)c(OC)c2O)c1C | > 100 | > 100 | > 100 | > 100 | > 100 | > 100 | > 100 |  |  |  |  |  | 0.017 (≈ 0.0327 µM) | 0.26 (≈ 0.5 µM) | 3.1 (≈ 5.96 µM) | 1.5 (≈ 2.88 µM) | 0.53 (≈ 1.02 µM)
4 | COC(=O)c1[nH]c(-c2ccc3c(n2)C(=O)C(=N)C=C3O)c2nc3ccccc3c-2c1C |  |  |  |  |  |  |  |  |  |  |  |  |  |  | 2.2 (≈ 5.33 µM) | 3.1 (≈ 7.52 µM) | 
5 | COC1=C(N)C(=O)c2ncccc2C1=O | > 50 | 50 (≈ 245 µM) | 50 (≈ 245 µM) | 50 (≈ 245 µM) | > 100 | > 50 | 6.25 (≈ 30.6 µM) | 0.22 (≈ 1.08 µM) | 1 (≈ 4.9 µM) | 1.2 (≈ 5.88 µM) | 1.9 (≈ 9.31 µM) | 0.2 (≈ 0.98 µM) |  |  |  |  | 
6 | COC(=O)c1nc(C(=O)OC)c(N)c(-c2ccc(OC)c(OC)c2O)c1C | > 50 | > 50 | > 50 | > 50 | > 50 | > 50 | > 50 | > 10 | > 20 | > 20 | > 10 |  |  |  |  |  | 
7 | COC1=C(N)C(=O)c2nc(-c3nc(C(=O)O)c(C)c(-c4ccc(OC)c(OC)c4O)c3N)ccc2C1=O [STREPTONIGRIN] | 6.25 (≈ 12.3 µM) | 1.56 (≈ 3.08 µM) | 12.5 (≈ 24.7 µM) | 0.1 (≈ 0.197 µM) | 6.25 (≈ 12.3 µM) | 1.56 (≈ 3.08 µM) | < 0.1 |  |  |  |  |  | 0.00017 (≈ 0.000336 µM) | 0.045 (≈ 0.0889 µM) | 0.61 (≈ 1.2 µM) | 0.48 (≈ 0.948 µM) | 0.0025 (≈ 0.00494 µM)

Now from value to compound, other results behind:

Row | MIC [1] [µg/mL] | MIC [2] [µg/mL] | MIC [3] [µg/mL] | MIC [5] [µg/mL] | MIC [6] [µg/mL] | MIC [8] [µg/mL] | MIC [11] [µg/mL] | SMILES | IC50 [4] [µg/mL] | IC50 [7] [µg/mL] | IC50 [9] [µg/mL] | IC50 [10] [µg/mL] | IC50 [12] [µg/mL] | IC50 [13] [µg/mL] | IC50 [14] [µg/mL] | IC50 [15] [µg/mL] | IC50 [16] [µg/mL] | IC50 [17] [µg/mL]
8 | > 100 | 1.56 (≈ 5.55 µM) | 3.12 (≈ 11.1 µM) | 25 (≈ 88.9 µM) | > 100 | > 100 | 1.56 (≈ 5.55 µM) | COC1=C(N)C(=O)c2nc(-c3ccccn3)ccc2C1=O | 0.034 (≈ 0.121 µM) | 0.3 (≈ 1.07 µM) | 0.45 (≈ 1.6 µM) | 0.33 (≈ 1.17 µM) | 0.5 (≈ 1.78 µM) |  |  |  |  | 
9 | > 50 | > 50 | > 50 | > 50 | > 50 | > 50 | > 50 | NC1=CC(=O)c2ccc(-c3cc(C(=O)O)ccc3N)nc2C1=O | 5 (≈ 16.2 µM) | > 20 | > 20 | > 10 | 14.6 (≈ 47.2 µM) |  |  |  |  | 
10 | > 100 | 0.78 (≈ 3.1 µM) | 50 (≈ 199 µM) | 100 (≈ 398 µM) | > 100 | 100 (≈ 398 µM) | 3.12 (≈ 12.4 µM) | NC1=CC(=O)c2ccc(-c3ccccn3)nc2C1=O | 0.0023 (≈ 0.00915 µM) | 0.42 (≈ 1.67 µM) | 0.26 (≈ 1.03 µM) | 0.1 (≈ 0.398 µM) | 0.09 (≈ 0.358 µM) |  |  |  |  | 
11 | > 50 | > 50 | > 50 | > 50 | > 50 | > 50 | > 50 | COC(=O)c1ccc(N)c(-c2ccc3c(n2)C(=O)C(=N)C=C3O)c1 | 0.2 (≈ 0.619 µM) | 0.6 (≈ 1.86 µM) | 0.4 (≈ 1.24 µM) | 2.7 (≈ 8.35 µM) | 0.4 (≈ 1.24 µM) |  |  |  |  | 
12 | > 50 | > 50 | > 50 | > 50 | > 50 | > 50 | > 50 | NC1=CC(=O)c2ccc(-c3cccc(C(=O)O)n3)nc2C1=O |  |  |  |  |  | 2.1 (≈ 7.11 µM) | > 10 | > 20 | > 20 | > 10
13 | > 50 | 6.25 (≈ 20.2 µM) | > 50 | 50 (≈ 162 µM) | > 50 | > 50 | 6.25 (≈ 20.2 µM) | COC(=O)c1cccc(-c2ccc3c(n2)C(=O)C(=N)C=C3O)n1 | 3.9 (≈ 12.6 µM) | 0.4 (≈ 1.29 µM) | 0.9 (≈ 2.91 µM) | 0.17 (≈ 0.55 µM) | 0.1 (≈ 0.323 µM) |  |  |  |  | 
14 | 50 (≈ 287 µM) | 12.5 (≈ 71.8 µM) | 50 (≈ 287 µM) | 50 (≈ 287 µM) | > 100 | 50 (≈ 287 µM) | 12.5 (≈ 71.8 µM) | NC1=CC(=O)c2cccnc2C1=O | 0.19 (≈ 1.09 µM) |  | 0.4 (≈ 2.3 µM) | 0.74 (≈ 4.25 µM) | 0.3 (≈ 1.72 µM) |  |  |  |  | 
